One data set has as its system L1210. The data set is described as follows: Binding affinity to mouse L1210 cell DNA assessed as DNA cross-linking activity at 10 to 50 uM using H33258 dye by rapid DNA renaturation assay. Format: cell-based.
Data set [1] relates to DU-145. The data set is described as follows: Cytotoxicity against human DU145 cells expressing AGT at 10 to 80 uM after 4 hrs by clonogenic assay. The data set is classed as functional, cell-based. In a few lines: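 DU145 human prostate carcinoma cells, which naturally express about 42,000 AGT molecules/cell, were exposed to graded drug concentrations for 4 h or 24 h. Cytotoxicity was expressed as LC50.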

In data set [2] the test system is EMT6. The data set is described as follows: Cytotoxicity against mouse AGT negative EMT6 cells under aerobic conditions after 4 to 24 hrs by clonogenic assay. The data set is classed as functional, cell-based. The conditions noted are these: for CC50: read-out: LC50 (the source's name). In a few lines:
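Murine mammary carcinoma cells lacking AGT expression were exposed to graded concentrations for short (4 h) or long (24 h) periods. LC50 was taken from cytotoxicity curves.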

Data set [3] deals with DU-145. The data set is described as follows: Cytotoxicity against human DU145 cells expressing AGT after 4 to 24 hrs by clonogenic assay. Format: functional. To be noted: read-out: LC50 (the source's name). In a few lines:
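Human prostate carcinoma cells with natural AGT expression (42,000 molecules/cell) were exposed to graded concentrations for 4 h or 24 h. LC50 was read from cytotoxicity curves.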

Data set [4] relates to EMT6. Kind of data set: Ratio of laromustine IC50 for compound IC50 for mouse AGT negative EMT6 cells. Format: functional.
Data set [5] deals with DU-145. Kind of data set: Induction of AGT ablation in human DU145 cells assessed as [benzene-3H]-O6-benzylguanine binding at 80 uM after 4 hrs. The data set is classed as functional. In a few lines:
(§1)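 DU145 human prostate carcinoma cells (about 42,000 AGT molecules/cell) were treated with 80 μM agent for 2 h or 4 h. Remaining AGT level was then measured relative to untreated cells.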

Data set [6] can be described thus: Half life in 1 mM potassium phosphate buffer at pH 7.4 at 50 uM by spectrophotometric analysis. The data set is classed as physicochemical.
Data set [7] concerns DU-145. Kind of data set: Induction of AGT ablation in human DU145 cells assessed as [benzene-3H]-O6-benzylguanine binding at 80 uM after 2 hrs. The data set is classed as functional. In a few lines: as §1
Data set [8] concerns DU-145. Kind of data set: Cytotoxicity against human DU145 cells expressing AGT after 4 to 24 hrs by clonogenic assay in presence of 100 uM of AGT inhibitor O6-BG. The data set is classed as functional, cell-based. The method, boiled down:
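DU145 cells (42,000 AGT molecules/cell) were pretreated with 100 μM O6-BG for 2 h, then exposed to graded drug concentrations. Cytotoxicity was then assessed.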

Data set [9] deals with DU-145. The data set is described as follows: Ratio of laromustine IC50 for compound IC50 for human DU145 cells expressing AGT. The data set is classed as functional.

Active and inactive are the calls of the source. No cut-off for these calls is given here.

On to `CN(N=O)C(=O)N(N(CCCl)S(C)(=O)=O)S(C)(=O)=O`, for which the outcome in the data set on L1210, in the data set on DU-145 [1] and with DU-145 [8] was Active. Besides, the CC50 with EMT6 [2] was 0.7 µM; with DU-145 [3], 6.3 µM. In addition, the “Ratio IC50” value with EMT6 [4] was 12; in the data set on DU-145 [9], >12. For the same compound, the figures for the Activity in the data set on DU-145 [5] and in the data set on DU-145 [7] were >90% and >80%, respectively. Moreover, in data set [6], the half-life at 50 µM was 10 min.

Regarding `CNC(=O)N(N(CCCl)S(C)(=O)=O)S(C)(=O)=O` [LAROMUSTINE], the outcome in the data set on L1210, with DU-145 [1] and in the data set with DU-145 [8] was Active. Moreover, the CC50 in the data set on EMT6 [2] was 8.3 µM; with DU-145 [3], > 80 µM.

Turning to `CS(=O)(=O)NN(CCCl)S(C)(=O)=O` [VPN-4090CE], the outcome in the data set with L1210 was Active. The half-life at 50 µM in [6] came to 0.55 min.

The compound `CN(NS(C)(=O)=O)S(C)(=O)=O` returned an IC50 in the data set with EMT6 [2] of 3000 µM. The CC50 with DU-145 [3] was found to be 1600 µM.

Take `CN(N(C(=O)N(CCCl)N=O)S(C)(=O)=O)S(C)(=O)=O`: the result in the data set on L1210, in the data set on DU-145 [1], with DU-145 [5], in the data set with DU-145 [7] and in the data set on DU-145 [8] was Active. Also, in [6], the half-life at 50 µM came to 13.4 min.
